# Results reported in the M2OR odorant receptor database.
# Tests used:
# Settings in all cases: stereoisomer not certain
# [1] = target: T1, UniProt Q8VGC6
# T1 sequence (whole entry): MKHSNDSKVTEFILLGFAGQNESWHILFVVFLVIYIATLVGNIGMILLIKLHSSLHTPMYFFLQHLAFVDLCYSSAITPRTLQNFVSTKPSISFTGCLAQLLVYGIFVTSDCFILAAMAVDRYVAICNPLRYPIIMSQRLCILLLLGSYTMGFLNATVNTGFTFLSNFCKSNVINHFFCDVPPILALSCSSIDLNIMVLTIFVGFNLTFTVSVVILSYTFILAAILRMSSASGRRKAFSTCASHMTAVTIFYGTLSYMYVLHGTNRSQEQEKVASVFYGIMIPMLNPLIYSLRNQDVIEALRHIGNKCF
# In short: (§1)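 Assay methods differ from source to source, frequently being transient luciferase assays in mammalian cell lines. For each receptor–molecule pair, the label responsive (active) applies when the original authors judged the measured signal statistically different from baseline, and non-responsive (inactive) applies otherwise.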
# [2] = target: T2, UniProt Q8VGJ3
# T2 sequence (whole entry): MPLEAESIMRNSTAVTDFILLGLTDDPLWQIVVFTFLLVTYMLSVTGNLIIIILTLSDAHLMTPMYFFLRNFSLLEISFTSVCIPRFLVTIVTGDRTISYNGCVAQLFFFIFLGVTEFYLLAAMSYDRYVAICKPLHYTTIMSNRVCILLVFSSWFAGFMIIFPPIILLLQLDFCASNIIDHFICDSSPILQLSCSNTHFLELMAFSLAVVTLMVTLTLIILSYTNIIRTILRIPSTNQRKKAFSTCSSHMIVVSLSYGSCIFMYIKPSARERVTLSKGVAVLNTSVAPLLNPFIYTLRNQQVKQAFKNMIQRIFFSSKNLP
# In short: as §1
# [3] = target: T3, UniProt Q8VGL0
# T3 sequence (whole entry): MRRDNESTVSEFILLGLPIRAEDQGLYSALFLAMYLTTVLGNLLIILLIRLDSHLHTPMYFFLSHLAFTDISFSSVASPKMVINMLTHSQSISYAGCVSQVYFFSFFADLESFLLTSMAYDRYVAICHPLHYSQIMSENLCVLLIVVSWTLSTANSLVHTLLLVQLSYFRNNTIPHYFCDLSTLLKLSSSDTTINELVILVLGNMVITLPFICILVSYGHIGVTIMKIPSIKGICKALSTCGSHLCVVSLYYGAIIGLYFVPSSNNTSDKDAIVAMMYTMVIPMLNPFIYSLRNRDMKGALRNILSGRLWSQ
# In short: as §1
# [4] = target: T4, UniProt Q8VGU3
# T4 sequence (whole entry): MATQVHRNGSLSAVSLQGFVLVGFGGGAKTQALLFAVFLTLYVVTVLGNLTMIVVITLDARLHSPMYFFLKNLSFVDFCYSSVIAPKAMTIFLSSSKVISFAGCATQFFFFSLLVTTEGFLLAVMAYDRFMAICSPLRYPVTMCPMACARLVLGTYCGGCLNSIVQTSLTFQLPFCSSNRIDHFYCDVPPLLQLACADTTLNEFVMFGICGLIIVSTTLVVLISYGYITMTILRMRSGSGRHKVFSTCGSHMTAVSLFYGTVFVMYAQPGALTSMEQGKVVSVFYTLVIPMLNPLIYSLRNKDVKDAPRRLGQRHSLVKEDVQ
# In short: as §1
# [5] = target: T5, UniProt Q8VGV7
# T5 sequence (whole entry): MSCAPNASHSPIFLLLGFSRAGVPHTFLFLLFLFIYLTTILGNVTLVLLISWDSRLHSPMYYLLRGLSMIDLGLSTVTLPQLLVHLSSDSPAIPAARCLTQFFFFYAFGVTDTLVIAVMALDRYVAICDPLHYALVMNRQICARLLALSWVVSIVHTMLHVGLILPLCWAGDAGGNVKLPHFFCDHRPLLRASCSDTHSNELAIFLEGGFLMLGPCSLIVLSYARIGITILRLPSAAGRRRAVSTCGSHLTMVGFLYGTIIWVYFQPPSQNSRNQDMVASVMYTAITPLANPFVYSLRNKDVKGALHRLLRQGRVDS
# In short: as §1
# [6] = target: T6, UniProt Q8VGX3
# T6 sequence (whole entry): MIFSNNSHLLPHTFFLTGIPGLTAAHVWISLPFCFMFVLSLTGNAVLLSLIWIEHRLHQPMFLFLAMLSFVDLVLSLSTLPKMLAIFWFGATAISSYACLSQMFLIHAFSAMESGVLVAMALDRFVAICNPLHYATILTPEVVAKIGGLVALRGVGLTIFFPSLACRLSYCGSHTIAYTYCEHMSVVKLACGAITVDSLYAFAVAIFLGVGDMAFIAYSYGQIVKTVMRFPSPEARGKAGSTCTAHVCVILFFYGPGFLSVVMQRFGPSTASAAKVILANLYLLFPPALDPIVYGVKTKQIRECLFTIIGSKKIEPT
# In short: as §1
# [7] = target: T7, UniProt Q8VGX5
# T7 sequence (whole entry): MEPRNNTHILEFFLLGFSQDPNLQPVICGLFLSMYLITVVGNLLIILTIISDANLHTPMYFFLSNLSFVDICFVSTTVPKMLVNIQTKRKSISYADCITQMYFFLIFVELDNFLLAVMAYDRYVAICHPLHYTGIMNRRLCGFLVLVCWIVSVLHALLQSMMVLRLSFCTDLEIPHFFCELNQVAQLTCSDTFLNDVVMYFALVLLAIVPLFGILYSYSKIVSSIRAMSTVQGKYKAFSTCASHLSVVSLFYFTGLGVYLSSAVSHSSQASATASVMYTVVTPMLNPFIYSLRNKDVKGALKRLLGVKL
# In short: as §1
# [8] = target: T8, UniProt Q8VGD7
# T8 sequence (whole entry): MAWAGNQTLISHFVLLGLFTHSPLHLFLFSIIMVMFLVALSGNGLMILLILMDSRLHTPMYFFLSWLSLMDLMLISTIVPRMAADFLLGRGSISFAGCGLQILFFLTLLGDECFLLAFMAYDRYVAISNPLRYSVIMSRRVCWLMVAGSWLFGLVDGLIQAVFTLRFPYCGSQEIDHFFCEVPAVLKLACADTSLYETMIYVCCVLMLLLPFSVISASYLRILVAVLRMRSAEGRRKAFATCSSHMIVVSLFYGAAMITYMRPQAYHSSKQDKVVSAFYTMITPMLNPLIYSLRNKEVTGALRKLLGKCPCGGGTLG
# In short: as §1
# [9] = target: T9, UniProt Q8VGH1
# T9 sequence (whole entry): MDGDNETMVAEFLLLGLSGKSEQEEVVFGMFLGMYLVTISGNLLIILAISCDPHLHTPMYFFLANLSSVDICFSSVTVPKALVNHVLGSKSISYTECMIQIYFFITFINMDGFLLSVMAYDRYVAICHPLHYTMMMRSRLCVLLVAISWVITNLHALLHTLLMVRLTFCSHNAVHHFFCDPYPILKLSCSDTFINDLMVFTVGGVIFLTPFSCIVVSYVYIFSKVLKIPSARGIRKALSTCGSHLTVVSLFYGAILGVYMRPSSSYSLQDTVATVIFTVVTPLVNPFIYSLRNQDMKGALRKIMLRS
# In short: as §1
# [10] = target: T10, UniProt Q8VGJ1
# T10 sequence (whole entry): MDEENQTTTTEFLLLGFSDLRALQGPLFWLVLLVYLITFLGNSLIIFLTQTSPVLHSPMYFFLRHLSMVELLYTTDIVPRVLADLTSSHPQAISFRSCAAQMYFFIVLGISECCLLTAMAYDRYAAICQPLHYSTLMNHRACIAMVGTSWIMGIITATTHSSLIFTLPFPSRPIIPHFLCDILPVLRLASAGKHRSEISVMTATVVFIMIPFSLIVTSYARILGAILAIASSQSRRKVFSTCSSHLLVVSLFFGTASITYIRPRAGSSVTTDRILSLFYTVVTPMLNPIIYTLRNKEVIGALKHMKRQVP
# In short: as §1
# [11] = target: T11, UniProt Q8VGJ5
# T11 sequence (whole entry): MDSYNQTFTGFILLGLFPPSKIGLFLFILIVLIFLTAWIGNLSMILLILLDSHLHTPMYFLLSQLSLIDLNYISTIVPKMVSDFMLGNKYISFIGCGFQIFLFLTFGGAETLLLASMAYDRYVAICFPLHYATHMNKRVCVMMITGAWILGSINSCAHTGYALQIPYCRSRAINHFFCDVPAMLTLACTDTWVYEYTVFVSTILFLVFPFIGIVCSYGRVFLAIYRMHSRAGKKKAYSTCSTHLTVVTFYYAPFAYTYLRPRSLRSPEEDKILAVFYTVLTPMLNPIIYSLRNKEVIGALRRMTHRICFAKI
# In short: as §1
# [12] = target: T12, UniProt Q8VGL7
# T12 sequence (whole entry): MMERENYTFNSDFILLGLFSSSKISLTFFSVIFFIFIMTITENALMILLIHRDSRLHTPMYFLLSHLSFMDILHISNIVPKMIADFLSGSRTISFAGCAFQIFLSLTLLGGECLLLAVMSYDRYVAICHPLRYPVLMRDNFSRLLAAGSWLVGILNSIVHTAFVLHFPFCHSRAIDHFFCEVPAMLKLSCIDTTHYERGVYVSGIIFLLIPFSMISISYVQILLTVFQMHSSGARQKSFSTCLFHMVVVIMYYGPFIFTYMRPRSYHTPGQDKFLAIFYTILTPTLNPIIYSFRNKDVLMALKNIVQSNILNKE
# In short: as §1
# [13] = target: T13, UniProt Q8VGM2
# T13 sequence (whole entry): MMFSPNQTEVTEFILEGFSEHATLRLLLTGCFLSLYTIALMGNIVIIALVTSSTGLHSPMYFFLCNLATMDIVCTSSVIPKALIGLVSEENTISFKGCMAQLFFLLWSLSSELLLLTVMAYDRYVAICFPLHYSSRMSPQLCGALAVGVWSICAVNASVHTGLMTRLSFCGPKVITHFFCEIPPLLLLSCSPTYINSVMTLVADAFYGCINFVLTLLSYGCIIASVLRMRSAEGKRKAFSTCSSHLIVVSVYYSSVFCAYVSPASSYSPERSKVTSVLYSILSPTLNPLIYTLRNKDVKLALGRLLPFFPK
# In short: as §1
# [14] = target: T14, UniProt Q8VGP6
# T14 sequence (whole entry): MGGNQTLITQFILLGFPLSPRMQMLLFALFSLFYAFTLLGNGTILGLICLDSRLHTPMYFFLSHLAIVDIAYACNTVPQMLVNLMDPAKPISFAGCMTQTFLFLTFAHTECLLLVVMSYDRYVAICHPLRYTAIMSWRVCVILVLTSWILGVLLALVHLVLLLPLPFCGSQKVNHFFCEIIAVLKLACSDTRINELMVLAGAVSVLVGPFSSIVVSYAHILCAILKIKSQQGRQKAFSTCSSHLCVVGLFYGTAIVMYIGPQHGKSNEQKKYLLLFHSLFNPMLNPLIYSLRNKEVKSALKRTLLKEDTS
# In short: as §1
# [15] = target: T15, UniProt Q8VGQ3
# T15 sequence (whole entry): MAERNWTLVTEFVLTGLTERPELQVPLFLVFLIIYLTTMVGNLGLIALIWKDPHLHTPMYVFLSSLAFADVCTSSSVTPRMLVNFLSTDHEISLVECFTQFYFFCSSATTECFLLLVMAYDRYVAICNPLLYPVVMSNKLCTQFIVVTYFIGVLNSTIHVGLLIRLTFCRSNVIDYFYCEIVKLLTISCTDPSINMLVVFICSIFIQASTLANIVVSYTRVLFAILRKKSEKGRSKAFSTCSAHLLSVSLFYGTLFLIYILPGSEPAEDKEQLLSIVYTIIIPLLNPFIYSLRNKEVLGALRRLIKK
# In short: as §1
# [16] = target: T16, UniProt Q8VGT4
# T16 sequence (whole entry): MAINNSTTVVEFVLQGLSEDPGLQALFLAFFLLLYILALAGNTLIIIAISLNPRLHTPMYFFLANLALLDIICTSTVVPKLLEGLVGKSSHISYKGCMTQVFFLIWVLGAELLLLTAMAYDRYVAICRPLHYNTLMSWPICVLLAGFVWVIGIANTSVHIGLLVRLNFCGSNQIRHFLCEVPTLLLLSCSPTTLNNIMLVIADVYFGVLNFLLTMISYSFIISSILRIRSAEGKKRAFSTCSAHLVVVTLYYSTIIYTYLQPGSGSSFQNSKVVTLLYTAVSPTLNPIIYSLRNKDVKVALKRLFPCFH
# In short: as §1
# [17] = target: T17, UniProt Q8VGV1
# T17 sequence (whole entry): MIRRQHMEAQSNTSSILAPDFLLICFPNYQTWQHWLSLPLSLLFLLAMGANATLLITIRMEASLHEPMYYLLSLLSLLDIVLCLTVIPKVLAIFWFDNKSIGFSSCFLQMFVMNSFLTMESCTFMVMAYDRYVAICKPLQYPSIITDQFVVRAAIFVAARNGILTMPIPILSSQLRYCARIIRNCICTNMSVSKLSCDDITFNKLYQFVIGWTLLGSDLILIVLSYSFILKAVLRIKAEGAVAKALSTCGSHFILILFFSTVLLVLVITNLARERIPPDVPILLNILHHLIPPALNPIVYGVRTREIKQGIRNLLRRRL
# In short: as §1
# [18] = target: T18, UniProt Q8VGW5
# T18 sequence (whole entry): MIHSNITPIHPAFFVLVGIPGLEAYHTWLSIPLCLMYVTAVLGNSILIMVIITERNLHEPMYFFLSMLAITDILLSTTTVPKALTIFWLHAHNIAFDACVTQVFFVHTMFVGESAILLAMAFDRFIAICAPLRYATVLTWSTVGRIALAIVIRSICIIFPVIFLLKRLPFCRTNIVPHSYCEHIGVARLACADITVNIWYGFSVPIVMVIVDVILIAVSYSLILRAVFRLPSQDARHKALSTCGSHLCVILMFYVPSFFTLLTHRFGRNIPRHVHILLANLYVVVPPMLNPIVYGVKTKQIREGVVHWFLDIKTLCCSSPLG
# In short: as §1
Compound,odorant receptor agonist call [1],odorant receptor agonist call [2],odorant receptor agonist call [3],odorant receptor agonist call [4],odorant receptor agonist call [5],odorant receptor agonist call [6],odorant receptor agonist call [7],odorant receptor agonist call [8],odorant receptor agonist call [9],odorant receptor agonist call [10],odorant receptor agonist call [11],odorant receptor agonist call [12],odorant receptor agonist call [13],odorant receptor agonist call [14],odorant receptor agonist call [15],odorant receptor agonist call [16],odorant receptor agonist call [17],odorant receptor agonist call [18]
C1CCOC1,inactive,inactive,inactive,inactive,inactive,inactive,inactive,–,–,–,–,–,–,–,–,–,–,–
CCCCCC=O,inactive,inactive,inactive,inactive,inactive,inactive,inactive,inactive,inactive,inactive,inactive,inactive,inactive,inactive,inactive,inactive,inactive,–
CCCCCCCC(=O)[O-].[H+],inactive,–,inactive,–,–,–,inactive,inactive,inactive,inactive,inactive,inactive,inactive,inactive,inactive,inactive,active,inactive
CCCCC=O,inactive,inactive,inactive,inactive,inactive,inactive,inactive,–,–,–,–,–,–,–,–,–,–,active
CCCCC(C)=O,inactive,inactive,inactive,inactive,inactive,inactive,inactive,inactive,inactive,inactive,active,inactive,inactive,inactive,inactive,inactive,inactive,–
